Several values for one entry are separate records, joined by “and”; a condition that tells them apart may be missing. Equal entries are not always repeated.
Experiments:
[1] = Inhibition of recombinant p56 Lck tyrosine kinase expressed in insect cells
Summary of the method: (§1)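 His-tagged recombinant Lck made in insect cells by baculovirus and purified on nickel affinity resin. Kinase buffer is 20 mM MOPS pH 7 with 10 mM MgCl2, and the test compound is present. It is stopped after 10 min with TCA/pyrophosphate then BSA. Enolase is precipitated at 4 °C, filtered and counted by scintillation.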

[2] = Inhibition of Human PBL (T cell) proliferation; format: functional
Summary of the method: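 Normal human peripheral blood T cells are added with test compound and anti-CD28 (E.3) antibody to wells precoated with anti-CD3 mAb (G19-4). After 3 days [3H]-thymidine is added, and after further incubation the cells are harvested and incorporation is counted by scintillation.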

[3] = target: T1, Inhibitor of nuclear factor kappa-B kinase subunit alpha (Homo sapiens, UniProt O15111); experiment: Inhibition of I kappa-B kinase alpha
T1 sequence (O15111 whole entry): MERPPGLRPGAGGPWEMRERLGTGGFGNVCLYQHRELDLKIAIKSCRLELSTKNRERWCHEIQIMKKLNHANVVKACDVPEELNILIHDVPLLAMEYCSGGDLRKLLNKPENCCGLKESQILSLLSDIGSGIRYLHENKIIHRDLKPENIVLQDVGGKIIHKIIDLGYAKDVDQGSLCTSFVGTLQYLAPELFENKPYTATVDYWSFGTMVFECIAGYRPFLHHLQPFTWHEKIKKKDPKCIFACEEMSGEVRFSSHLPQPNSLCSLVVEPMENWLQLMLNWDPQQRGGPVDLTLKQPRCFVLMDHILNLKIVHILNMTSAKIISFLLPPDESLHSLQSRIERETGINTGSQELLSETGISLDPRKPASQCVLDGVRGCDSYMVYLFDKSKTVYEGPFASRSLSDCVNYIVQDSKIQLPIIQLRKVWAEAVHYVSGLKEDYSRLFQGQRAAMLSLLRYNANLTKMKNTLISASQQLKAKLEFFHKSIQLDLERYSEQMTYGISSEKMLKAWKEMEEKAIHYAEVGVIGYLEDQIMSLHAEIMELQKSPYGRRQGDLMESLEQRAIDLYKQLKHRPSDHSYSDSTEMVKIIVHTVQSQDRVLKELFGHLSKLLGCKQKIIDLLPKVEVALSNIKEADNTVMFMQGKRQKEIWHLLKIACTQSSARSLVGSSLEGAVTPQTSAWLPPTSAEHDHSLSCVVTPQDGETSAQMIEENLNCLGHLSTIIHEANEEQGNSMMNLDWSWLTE

[4] = target: Tyrosine-protein kinase Yes (Homo sapiens, UniProt P07947); experiment: Inhibition of Yes kinase
Tyrosine-protein kinase Yes, sequence (P07947 whole entry): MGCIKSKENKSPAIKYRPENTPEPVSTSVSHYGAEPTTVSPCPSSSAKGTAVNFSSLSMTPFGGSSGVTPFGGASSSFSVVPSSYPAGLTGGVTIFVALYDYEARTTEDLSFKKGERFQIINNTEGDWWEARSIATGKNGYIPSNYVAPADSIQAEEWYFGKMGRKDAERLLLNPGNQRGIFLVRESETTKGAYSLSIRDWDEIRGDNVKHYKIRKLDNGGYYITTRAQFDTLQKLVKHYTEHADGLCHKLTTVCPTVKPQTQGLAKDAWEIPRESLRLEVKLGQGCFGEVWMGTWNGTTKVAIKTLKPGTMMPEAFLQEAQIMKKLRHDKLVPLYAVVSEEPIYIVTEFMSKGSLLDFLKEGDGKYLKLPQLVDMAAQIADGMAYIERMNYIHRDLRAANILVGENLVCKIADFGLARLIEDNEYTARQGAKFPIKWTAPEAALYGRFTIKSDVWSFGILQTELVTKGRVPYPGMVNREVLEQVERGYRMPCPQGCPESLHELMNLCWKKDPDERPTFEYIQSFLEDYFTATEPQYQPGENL

[5] = target: MAP kinase p38 (Homo sapiens, UniProt O15264+Q15759+Q16539+P53778); experiment: Inhibition of p38 MAP-kinase; format: protein assay
[6] = target: Tyrosine-protein kinase SYK (Homo sapiens, UniProt P43405); experiment: Inhibition of Syk protein tyrosine kinase
[7] = Inhibition of Protein kinase A
[8] = target: Tyrosine-protein kinase Fgr (Homo sapiens, UniProt P09769); experiment: Inhibition of Fgr protein kinase
Tyrosine-protein kinase Fgr, sequence (P09769 whole entry): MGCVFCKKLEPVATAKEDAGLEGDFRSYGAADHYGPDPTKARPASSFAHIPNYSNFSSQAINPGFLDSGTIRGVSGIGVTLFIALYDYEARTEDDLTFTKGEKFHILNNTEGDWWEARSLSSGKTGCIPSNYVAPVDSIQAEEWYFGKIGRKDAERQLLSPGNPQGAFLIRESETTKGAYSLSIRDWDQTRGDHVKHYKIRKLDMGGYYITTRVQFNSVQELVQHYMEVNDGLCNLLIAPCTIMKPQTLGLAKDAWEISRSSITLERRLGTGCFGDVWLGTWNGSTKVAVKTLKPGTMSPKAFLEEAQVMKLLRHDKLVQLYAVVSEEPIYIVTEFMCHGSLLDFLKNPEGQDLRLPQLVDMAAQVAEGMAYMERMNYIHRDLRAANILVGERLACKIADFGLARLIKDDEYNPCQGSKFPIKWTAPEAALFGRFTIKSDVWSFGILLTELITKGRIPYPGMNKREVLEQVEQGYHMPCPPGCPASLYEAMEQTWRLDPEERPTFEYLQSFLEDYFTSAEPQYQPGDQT

[9] = target: T2, Tyrosine-protein kinase ZAP-70 (Homo sapiens, UniProt P43403); experiment: Inhibition of Zeta-chain (TCR) associated protein kinase 70 kDa (ZAP-70)
T2 sequence (P43403 whole entry): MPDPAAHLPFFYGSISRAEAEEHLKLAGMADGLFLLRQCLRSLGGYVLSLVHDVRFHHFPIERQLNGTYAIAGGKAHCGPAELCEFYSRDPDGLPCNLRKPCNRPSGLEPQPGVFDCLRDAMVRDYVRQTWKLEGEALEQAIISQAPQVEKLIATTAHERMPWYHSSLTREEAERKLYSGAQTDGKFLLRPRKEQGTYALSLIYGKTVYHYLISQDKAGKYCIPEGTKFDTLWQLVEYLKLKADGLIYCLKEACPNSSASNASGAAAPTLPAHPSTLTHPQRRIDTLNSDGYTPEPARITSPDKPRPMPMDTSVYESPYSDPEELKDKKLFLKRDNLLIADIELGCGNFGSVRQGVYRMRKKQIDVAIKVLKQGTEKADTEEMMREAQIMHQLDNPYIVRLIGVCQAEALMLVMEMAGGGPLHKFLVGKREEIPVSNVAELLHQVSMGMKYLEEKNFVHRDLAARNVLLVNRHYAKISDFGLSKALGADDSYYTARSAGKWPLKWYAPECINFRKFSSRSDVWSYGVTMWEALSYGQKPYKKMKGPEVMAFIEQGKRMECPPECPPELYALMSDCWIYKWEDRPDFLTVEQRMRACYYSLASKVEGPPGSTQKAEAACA

[10] = Inhibition of p56 Lck tyrosine kinase; summary of the method: as §1
[11] = target: Tyrosine-protein kinase HCK (Homo sapiens, UniProt P08631); experiment: Inhibition of Hck kinase
Tyrosine-protein kinase HCK, sequence (P08631 whole entry): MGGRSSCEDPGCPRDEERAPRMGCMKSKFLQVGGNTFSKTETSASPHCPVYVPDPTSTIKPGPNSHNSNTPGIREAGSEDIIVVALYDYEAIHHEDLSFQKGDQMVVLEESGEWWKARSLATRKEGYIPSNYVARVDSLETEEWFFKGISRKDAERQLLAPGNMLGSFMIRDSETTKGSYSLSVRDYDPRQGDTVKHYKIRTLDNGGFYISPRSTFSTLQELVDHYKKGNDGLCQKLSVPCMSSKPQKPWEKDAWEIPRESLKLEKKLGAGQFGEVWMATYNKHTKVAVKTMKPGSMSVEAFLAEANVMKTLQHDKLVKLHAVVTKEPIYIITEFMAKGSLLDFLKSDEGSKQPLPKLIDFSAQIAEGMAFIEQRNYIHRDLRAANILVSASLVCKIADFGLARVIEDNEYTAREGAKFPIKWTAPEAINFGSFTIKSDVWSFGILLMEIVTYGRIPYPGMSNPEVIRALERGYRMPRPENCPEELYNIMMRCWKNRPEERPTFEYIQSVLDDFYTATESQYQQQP

[12] = target: Protein kinase C (PKC); experiment: Inhibition of PKC kinase; format: protein assay
[13] = Inhibition of Blk kinase
[14] = target: Tyrosine-protein kinase Lyn (Homo sapiens, UniProt P07948); experiment: Inhibition of Lyn kinase
Tyrosine-protein kinase Lyn, sequence (P07948 whole entry): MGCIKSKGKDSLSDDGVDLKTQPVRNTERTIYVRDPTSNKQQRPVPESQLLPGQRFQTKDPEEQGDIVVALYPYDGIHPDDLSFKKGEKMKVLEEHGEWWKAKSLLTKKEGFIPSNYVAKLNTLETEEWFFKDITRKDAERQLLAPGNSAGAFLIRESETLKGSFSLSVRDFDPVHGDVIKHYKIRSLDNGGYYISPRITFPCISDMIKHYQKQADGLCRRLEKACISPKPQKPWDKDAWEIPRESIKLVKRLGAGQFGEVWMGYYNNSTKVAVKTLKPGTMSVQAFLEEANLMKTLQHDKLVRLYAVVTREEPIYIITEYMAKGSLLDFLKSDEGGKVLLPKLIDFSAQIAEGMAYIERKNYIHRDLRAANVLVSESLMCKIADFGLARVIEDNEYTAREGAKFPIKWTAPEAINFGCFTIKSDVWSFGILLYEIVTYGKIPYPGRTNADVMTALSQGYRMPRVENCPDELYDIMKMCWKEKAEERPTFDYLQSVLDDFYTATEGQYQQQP

[15] = target: Tyrosine-protein kinase Fyn (Homo sapiens, UniProt P06241); experiment: Inhibition of Fyn protein kinase
Tyrosine-protein kinase Fyn, sequence (P06241 whole entry): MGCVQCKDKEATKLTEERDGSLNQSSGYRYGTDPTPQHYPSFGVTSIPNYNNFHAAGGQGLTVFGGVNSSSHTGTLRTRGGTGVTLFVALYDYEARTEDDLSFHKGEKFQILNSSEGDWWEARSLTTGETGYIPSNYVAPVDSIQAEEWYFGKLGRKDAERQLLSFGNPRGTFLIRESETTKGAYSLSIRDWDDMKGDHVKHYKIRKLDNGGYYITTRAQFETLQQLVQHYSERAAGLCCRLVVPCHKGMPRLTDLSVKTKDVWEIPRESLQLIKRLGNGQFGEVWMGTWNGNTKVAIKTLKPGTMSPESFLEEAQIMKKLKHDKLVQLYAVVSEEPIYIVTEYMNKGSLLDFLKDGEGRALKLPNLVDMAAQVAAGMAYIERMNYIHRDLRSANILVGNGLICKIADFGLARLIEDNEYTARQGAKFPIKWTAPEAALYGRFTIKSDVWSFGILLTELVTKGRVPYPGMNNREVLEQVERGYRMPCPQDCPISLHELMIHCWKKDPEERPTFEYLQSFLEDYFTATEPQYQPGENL

[16] = Binding affinity for recombinant Lck/Yes-related tyrosine kinase expressed in insect cells
[17] = target: Receptor tyrosine-protein kinase erbB-2 (Homo sapiens, UniProt P04626); experiment: Inhibition of HER2 kinase
Receptor tyrosine-protein kinase erbB-2, sequence (P04626 whole entry): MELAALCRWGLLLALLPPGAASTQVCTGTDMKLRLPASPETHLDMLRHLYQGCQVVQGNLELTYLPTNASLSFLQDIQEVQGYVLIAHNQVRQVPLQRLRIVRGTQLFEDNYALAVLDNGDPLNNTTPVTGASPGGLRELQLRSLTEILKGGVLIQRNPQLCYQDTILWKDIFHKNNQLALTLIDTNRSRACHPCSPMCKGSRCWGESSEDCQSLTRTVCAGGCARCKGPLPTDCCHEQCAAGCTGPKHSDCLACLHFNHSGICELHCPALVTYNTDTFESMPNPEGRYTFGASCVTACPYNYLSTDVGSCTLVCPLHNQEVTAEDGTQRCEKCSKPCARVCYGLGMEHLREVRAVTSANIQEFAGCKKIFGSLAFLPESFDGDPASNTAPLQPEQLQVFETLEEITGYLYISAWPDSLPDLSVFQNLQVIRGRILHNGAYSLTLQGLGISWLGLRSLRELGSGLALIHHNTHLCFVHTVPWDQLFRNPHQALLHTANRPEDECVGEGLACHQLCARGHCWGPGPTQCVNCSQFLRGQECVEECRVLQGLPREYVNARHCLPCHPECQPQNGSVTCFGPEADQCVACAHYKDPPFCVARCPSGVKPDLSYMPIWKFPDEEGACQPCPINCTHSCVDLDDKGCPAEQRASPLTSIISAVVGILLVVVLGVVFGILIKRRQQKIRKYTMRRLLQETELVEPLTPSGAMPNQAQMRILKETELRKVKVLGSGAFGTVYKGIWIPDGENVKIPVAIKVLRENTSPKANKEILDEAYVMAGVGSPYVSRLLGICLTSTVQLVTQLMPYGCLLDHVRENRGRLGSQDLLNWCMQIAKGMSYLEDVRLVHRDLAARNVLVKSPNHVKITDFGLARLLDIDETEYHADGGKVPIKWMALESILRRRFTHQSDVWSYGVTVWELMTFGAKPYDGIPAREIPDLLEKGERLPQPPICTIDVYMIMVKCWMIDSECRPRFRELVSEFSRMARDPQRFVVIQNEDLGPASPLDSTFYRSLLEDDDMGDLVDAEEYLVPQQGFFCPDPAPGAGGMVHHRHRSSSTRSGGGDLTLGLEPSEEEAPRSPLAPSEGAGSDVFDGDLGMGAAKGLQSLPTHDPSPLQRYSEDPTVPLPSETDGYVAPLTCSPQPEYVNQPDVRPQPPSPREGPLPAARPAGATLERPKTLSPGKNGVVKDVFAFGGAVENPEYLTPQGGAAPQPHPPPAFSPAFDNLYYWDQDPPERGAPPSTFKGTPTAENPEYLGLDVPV

[18] = target: T3, Inhibitor of nuclear factor kappa-B kinase subunit beta (Homo sapiens, UniProt O14920); experiment: Inhibition of I-kappa-B-kinase beta
T3 sequence (O14920 whole entry): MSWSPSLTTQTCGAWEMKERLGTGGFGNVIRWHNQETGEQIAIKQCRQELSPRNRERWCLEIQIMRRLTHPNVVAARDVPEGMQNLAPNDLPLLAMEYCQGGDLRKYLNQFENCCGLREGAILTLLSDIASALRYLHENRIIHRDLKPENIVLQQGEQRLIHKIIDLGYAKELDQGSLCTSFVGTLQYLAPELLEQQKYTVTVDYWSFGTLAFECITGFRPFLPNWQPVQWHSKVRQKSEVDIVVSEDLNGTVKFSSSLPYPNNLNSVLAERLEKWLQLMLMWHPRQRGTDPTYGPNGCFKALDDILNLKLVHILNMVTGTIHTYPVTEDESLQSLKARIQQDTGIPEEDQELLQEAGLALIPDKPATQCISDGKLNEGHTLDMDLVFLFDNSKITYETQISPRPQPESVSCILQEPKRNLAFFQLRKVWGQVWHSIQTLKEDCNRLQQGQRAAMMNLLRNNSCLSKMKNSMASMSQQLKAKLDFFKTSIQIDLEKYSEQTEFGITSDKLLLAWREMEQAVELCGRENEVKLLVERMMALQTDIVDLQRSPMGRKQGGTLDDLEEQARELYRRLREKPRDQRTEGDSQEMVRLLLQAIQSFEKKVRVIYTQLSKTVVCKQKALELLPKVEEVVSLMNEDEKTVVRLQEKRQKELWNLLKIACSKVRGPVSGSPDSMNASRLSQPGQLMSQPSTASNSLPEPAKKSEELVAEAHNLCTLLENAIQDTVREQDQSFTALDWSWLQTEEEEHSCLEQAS

[19] = Inhibition of Platelet-derived growth factor receptor
[20] = Binding affinity for recombinant p56 Lck tyrosine kinase expressed in insect cells; summary of the method: as §1

Row | SMILES | IC50 [1] [nM] | IC50 ([2]; Homo sapiens) [nM] | also measured
1 | Cc1cccc(Cl)c1Nc1nc2ccc(N3C[C@@H](C)N[C@@H](C)C3)nc2n2cncc12 | 2 | 400 | 
2 | Cc1cccc(Cl)c1Nc1nc2ccc(Cl)nc2n2cncc12 | 25 |  | 
3 | Cc1cccc(Cl)c1Nc1nc2ccc(NCCO)nc2n2cncc12 | 3 | 490 | 
4 | Cc1cccc(Cl)c1Nc1nc2ccc(N3C[C@H](O)[C@@H](O)C3)nc2n2cncc12 | 13 | > 2000 | 
5 | COc1ccc2c(c1)nc(Nc1c(C)cccc1Cl)c1cncn12 |  | 2600 | 
6 | Cc1cccc(Cl)c1Nc1nc2cnccc2n2cncc12 | 77 |  | 
7 | Cc1cccc(Cl)c1Nc1nc2ccc(N3CCN(C)CC3)nc2n2cncc12 | 1 | 400 | 
8 | COc1ncc2c(n1)nc(Nc1c(C)cccc1Cl)c1cncn12 | > 780 |  | 
9 | Cc1cccc(Cl)c1Nc1nc2ncccc2n2cncc12 | 90 |  | 
10 | CCN(CC)c1ccc2nc(Nc3c(C)cccc3Cl)c3cncn3c2n1 | 2 | 2100 | 
11 | Cc1cccc(Cl)c1Nc1nc2ccc(N3CCN[C@H](CO)C3)nc2n2cncc12 | 3 | 180 | 
12 | Cc1cccc(Cl)c1Nc1nc2ccc(N3CCN(CCO)CC3)nc2n2cncc12 | 9 | 240 | 
13 | COc1cc2nc(Nc3c(C)cccc3Cl)c3cncn3c2cc1OC |  | 670 | 
14 | Brc1ccccc1Nc1nc2ccccc2n2cncc12 |  | 17000 | 
15 | Cc1cccc(Cl)c1Nc1nc2ccc(N(CCO)CCO)nc2n2cncc12 | 4 | 620 | 
16 | Cc1cccc(Cl)c1NC1=NC2N=CN(C)C2n2c1cnc2C (stereo unspecified) | > 780 |  | 
17 | Cc1cccc(Cl)c1Nc1nc2ccc(N(C)CCN(C)C)nc2n2cncc12 | 71 |  | 
18 | Cc1cccc(Cl)c1Nc1nc2ccccc2n2cncc12 | 9 | 5000 | 
19 | Cc1cccc(Cl)c1Nc1nc2cccnc2n2cncc12 | 30 |  | 
20 | Cc1cccc(Cl)c1Nc1nc2ccc(N3CCN(CCN(C)C)CC3)nc2n2cncc12 | 2 | 250 | 
21 | Cc1cccc(Cl)c1Nc1nc2ccc(N3CCN[C@@H](C)C3)nc2n2cncc12 |  |  | IC50 [3]: > 10 µM; IC50 [4]: 4.7 nM; IC50 [5]: 380 nM; IC50 [6]: > 10 µM; IC50 [7]: > 10 µM; IC50 [8]: 2.8 nM; IC50 [9]: > 1000 nM; IC50 [10]: 4 nM; IC50 [11]: 23 nM; IC50 [12]: > 10 µM; IC50 [13]: 27 nM; IC50 [14]: 0.5 nM; IC50 [15]: 5 nM; Kd [16]: 0.17 nM; Ki [16]: 0.55 nM; IC50 [2]: 273 nM and > 100 nM; IC50 [17]: > 1000 nM; IC50 [18]: > 10 µM; IC50 [19]: > 1000 nM
22 | Cc1cccc(Cl)c1Nc1nc2ccc(-n3ccnc3)nc2n2cncc12 | 5 | 470 | 
23 | COc1ccc2nc(Nc3c(C)cccc3Cl)c3cncn3c2n1 | 19 | 1800 | 

Row | SMILES | IC50 [1] [nM] | IC50 ([2]; Homo sapiens) [nM] | also measured
24 | COc1cc2c(cc1NCCN(C)C)nc(Nc1c(C)cccc1Cl)c1cncn12 |  | 194 | 
25 | Cc1cccc(Cl)c1Nc1nc2ccc(N3CCCNCC3)nc2n2cncc12 | 6 | 540 | 
26 | Cc1cccc(C)c1Nc1nc2ncccc2n2cncc12 | 150 |  | 
27 | Cc1cccc(Cl)c1Nc1nc2ccc(N(C)CCO)nc2n2cncc12 | 3 | 620 | 
28 | Cc1cccc(Cl)c1Nc1nc2ccc(N3CC[C@@H](O)C3)nc2n2cncc12 | 8 | 730 | 
29 | Cc1cccc(Cl)c1Nc1nc2ccc(N3CCN[C@H](C)C3)nc2n2cncc12 | 2 | 240 | 
30 | Cc1cccc(Cl)c1Nc1nc2ccc(N(C)C)nc2n2cncc12 | 1 | 1200 | Log IC50 [20]: 3 µM
31 | Cc1cccc(Cl)c1Nc1nc2cc(N3CCNCC3)ncc2n2cncc12 | 163 |  | 
32 | Cc1cccc(Cl)c1Nc1nc2ccc(N3CC[C@H](N)C3)nc2n2cncc12 | 6 | 370 | 
33 | Cc1cccc(Cl)c1Nc1nc2ccncc2n2cncc12 | 1400 |  | 
34 | Cc1cccc(Cl)c1Nc1nc2ccc(N3CCOCC3)nc2n2cncc12 | 1 | 1900 | 
35 | Cc1cccc(Cl)c1Nc1nc2ccc(N3CCN[C@@H](CO)C3)nc2n2cncc12 | 5 | 270 | 
36 | CC1=NN(C)C2C1N=C(Nc1c(C)cccc1Cl)c1cnc(C)n12 (stereo unspecified) | > 780 |  | 
37 | Cc1cccc(Cl)c1Nc1nc2ccc(N3C[C@@H](O)[C@H](O)C3)nc2n2cncc12 | 5 | 440 | 
38 | Cc1cccc(Cl)c1Nc1nc2ccc(N(C)C[C@H](O)CO)nc2n2cncc12 | 13 | 630 | 
39 | Cc1cccc(Cl)c1Nc1nc2cnc(N3C[C@@H](C)N[C@@H](C)C3)cc2n2cncc12 | 29 |  | 
40 | Cc1cccc(Cl)c1Nc1nc2ccc(N(C)C[C@@H](O)CO)nc2n2cncc12 | 7 | 300 | 
41 | Cc1cccc(Cl)c1Nc1nc2cc(N(C)CCN(C)C)ncc2n2cncc12 | 240 |  | 
42 | Cc1cccc(Cl)c1Nc1nc2cc(N(C)CCN3CCOCC3)ncc2n2cncc12 | 103 |  | 
43 | Cc1cccc(Cl)c1Nc1nc2ccc(N3CCCCC3)nc2n2cncc12 | 7 |  | 
44 | Cc1cccc(Cl)c1Nc1nc2ccc(N3CC[C@@H](N)C3)nc2n2cncc12 | 7 | 310 | 
45 | Cc1cccc(C)c1Nc1nc2ccc(N3CCNCC3)nc2n2cncc12 | 1 | 230 | 
46 | Cc1cccc(Cl)c1Nc1nc2ccc(N3CC[C@H](O)C3)nc2n2cncc12 | 4 | 340 | 

Source: ChEMBL document CHEMBL1138736, “Imidazoquinoxaline Src-family kinase p56Lck inhibitors: SAR, QSAR, and the discovery of (S)-N-(2-chloro-6-methylphenyl)-2-(3-methyl-1-piperazinyl)imidazo- [1,5-a]pyrido[3,2-e]pyrazin-6-amine (BMS-279700) as a potent and orally active inhibitor with excellent in vivo antiinflammatory activity” (J Med Chem, 2004)
